High-throughput results: PubChem BioAssay, several laboratories
MT1-MMP act inh: MT1-MMP (human) activation inhibition | 360,000 tested, 0.061% active | P50281 | GFP/RFP ratio change, % at 20 µM | HT1080 RFP-PRO-GFP cells, GFP/RFP ratio fluorescence, overnight; percent of plate control window, DMSO zero;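 active = GFP/RFP ratio change of at least 30% with cell ATP level not reduced by more than half and red fluorescence within 50% of control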
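Assay system: HT1080 cells carrying an RFP-PRO-GFP reporter | Dosing: Single dose of 20 µM compound, 1% DMSO final | Incubation: Cells overnight before dosing, compound overnight, 37 °C, 5% CO2 | Evaluation: GFP/RFP fluorescence ratio | Control set: DMSO and RFP-L50D-GFP cell wells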
FAS-TE inh: blocks the thioesterase domain of human fatty acid synthase; recombinant FAS-TE, OMFH fluorogenic substrate, fluorescence endpoint; inhibition, % at 15 µM; 360,000 tested, 0.67% active;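 active = compounds whose normalised, plate-corrected inhibition of enzyme fluorescence in the single-dose primary screen is 50% or more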;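 note: 0% = DMSO with enzyme and 100% = substrate without enzyme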
hiPSC survival: enhancers of human iPSC single-cell survival; hiPSC single-cell survival, ATPlite luminescence; 100% = ROCK inhibitor wells, 0% = DMSO; survival enhancement, % at 20 µM; 360,000 tested, 0.044% active; AID 602274; in the data active = survival enhancement above about 18%;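 note: cells exposed to compounds for 16 hours before the ATP read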
DAGLB inhibitor: blocks human DAGLB lipase activity | Q8NCG7 | HEK293T DAGLB membrane lysate, EnzChek fluorogenic substrate | inhibition, % at 5.17 µM | 340,000 tested, 0.059% active | AID 504411; in the data active = inhibition above about 34%;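 note: 0% = enzyme with vehicle and 100% = wells lacking enzyme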
Target sequence (Q8NCG7 whole entry, looked up): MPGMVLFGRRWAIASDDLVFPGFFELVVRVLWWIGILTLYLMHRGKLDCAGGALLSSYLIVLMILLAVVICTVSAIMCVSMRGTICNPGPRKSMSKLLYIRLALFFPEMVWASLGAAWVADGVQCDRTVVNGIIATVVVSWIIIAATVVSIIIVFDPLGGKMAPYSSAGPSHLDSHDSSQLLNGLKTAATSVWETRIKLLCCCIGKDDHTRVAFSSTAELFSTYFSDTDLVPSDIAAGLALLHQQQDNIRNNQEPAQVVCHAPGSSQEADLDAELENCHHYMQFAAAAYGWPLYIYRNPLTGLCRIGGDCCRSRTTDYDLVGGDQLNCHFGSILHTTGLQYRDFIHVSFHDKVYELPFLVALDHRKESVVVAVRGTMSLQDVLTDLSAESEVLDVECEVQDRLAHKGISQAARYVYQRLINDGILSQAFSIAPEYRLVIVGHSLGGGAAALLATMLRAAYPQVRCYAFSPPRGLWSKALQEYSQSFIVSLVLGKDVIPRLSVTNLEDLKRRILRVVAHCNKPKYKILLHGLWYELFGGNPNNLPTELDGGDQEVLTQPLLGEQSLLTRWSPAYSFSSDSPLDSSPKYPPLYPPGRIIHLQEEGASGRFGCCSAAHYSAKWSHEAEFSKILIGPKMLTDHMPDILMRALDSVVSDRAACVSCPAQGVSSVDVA
SKN-1 block: C. elegans SKN-1 inhibition; C. elegans VP596 Pgst-4::GFP/RFP ratio, acrylamide-induced, 24 h; inhibition, % at 21.8 µM; 360,000 tested, 0.49% active;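 active = interference check ratio from 0.5 to 1.5 plus GFP to RFP signal ratio inhibition reaching or exceeding a fixed threshold, cut at about 30% in these data, passing the limit was not always enough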
FAS-TE conf: FAS thioesterase (human) inhibition, confirmation | shares compounds with FAS-TE inh | recombinant FAS-TE, OMFH fluorogenic substrate, fluorescence | inhibition, % at 15 µM | 2,300 tested, 45% active;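 active = compounds inhibiting the enzyme by at least 50% at 15 µM in any one of the replicates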;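 note: 0% = enzyme with DMSO only and 100% = wells lacking enzyme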
MT1-MMP conf: MT1-MMP (human) activation inhibition, single-concentration validation; shares compounds with MT1-MMP act inh; HT1080 RFP-PRO-GFP cells, GFP and RFP fluorescence ratio, overnight; inhibition, % at 20 µM; 200 tested, 10% active;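 active = inhibition of at least 50% in the primary cell screen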
Active calls of the source: *; · = not tested or not shown. A selection: hits, their analogues and other compounds. The true share with any hit is near 1.3%.

SMILES	MT1-MMP act inh	FAS-TE inh	hiPSC survival	DAGLB inhibitor	SKN-1 block	MT1-MMP conf	others
Nc1cccc2[nH]c(C(F)(F)F)nc12	51*	1	0	8	7	27
CCOc1ccc(N2CC(=O)SC2=S)cc1	37*	-5	2	-4	13	2
CN1/C(=C\C(=O)c2cncc(Br)c2)C(C)(C)c2ccccc21	31*	10	-1	-10	65	39
COc1cccc(-c2cc3nc4c(c(N5CCC6(CC5)OCCO6)n3n2)CCC4)c1	-6	55*	-2	-15	8	·	FAS-TE conf=26
CC(C)C[C@H]1CNC(=S)N1C[C@H]1CCCN1C[C@H](Cc1ccc(O)cc1)N1C[C@H](Cc2ccccc2)N(CC2CCCCCC2)C1=S	-5	-107	-2	·	20	·
CC(C)(OC1OC(CO)C(O)C(O)C1O)[C@H]1Oc2ccc3ccc(=O)oc3c2[C@H]1O (some centres undefined)	1	-8	2	1	12	·
CCCCN(C=O)c1c(CC)nc2c(OCc3ccc(Cl)cc3Cl)cccn12	4	55*	0	·	11	·	FAS-TE conf=61*
COC(=O)[C@@]12C[C@@H](CC(=O)NCCC(C)C)C(=O)N(Cc3ccc4c(c3)OCO4)C1=CCC(C)(C)C2	-9	·	·	·	4	·
COc1ccc2sc(/C=C/c3ccccc3O)[n+](C)c2c1	34*	-8	-1	·	37	8
CCn1c(=O)c(=O)[nH]c2cc(C(=O)NC3CCCc4ccccc43)ccc21 (centres undefined)	31*	7	0	2	2	34
CC(=O)Oc1ccc2oc(/C=C/N(C)C)c([N+](=O)[O-])c2c1	45*	2	-2	6	29	36
CC(=O)n1cc([C@H]2C=C(C(=O)NCc3ccccc3)O[C@@H](OCCCCO)C2)c2ccccc21	-4	7	-2	1	-16	·
COc1ccc2c(c1)nc(-c1cccc(Br)c1)c(=O)n2C(c1ccccn1)c1nc2ccccc2[nH]1 (centres undefined)	5	9	0	·	18	·
CN1c2ccccc2C(C)(C)C12CC(c1ccc(S(=O)(=O)N3CCCCC3)cc1)=NO2 (centres undefined)	-4	75*	5	0	6	·	FAS-TE conf=23
COc1ccc(C(=O)COC(=O)C(CCSC)NC(=O)COc2ccccc2)cc1 (centres undefined)	-1	64*	0	2	8	·	FAS-TE conf=14
CCCN1/C(=C2/SC(=S)N(CC)C2=O)C=Cc2ccccc21	40*	20	-2	33	35	35
CC(=O)/C=C1\N(C)c2ccc(C)cc2C1(C)C	47*	0	-2	-4	76	27
CC(C)(C)c1ccc(OCCNC(=O)c2ncn[nH]2)cc1	36*	-73	-4	0	-14	5
CCc1nc2c(OCc3ccc(C(F)(F)F)cc3)cccn2c1N(C=O)Cc1ccc(OC)cc1	0	57*	0	·	11	·	FAS-TE conf=52*
Nc1ccc(NC(=O)c2ccccc2)c2c1C(=O)c1ccccc1C2=O	38*	2	-3	2	8	27
COc1ccc(NC(=S)N2C3CCC2CC(NC(=O)NC24CC5CC(CC(C5)C2)C4)C3)c(OC)c1 (centres undefined)	6	3	0	4	10	·
COc1ccc(N2CCN(C(CNC(=O)c3ccc4c(c3)OCO4)c3cccnc3)CC2)cc1 (centres undefined)	1	-7	7	0	-9	·
N/C(=N\OC(=O)c1ccccc1Cl)c1ccc(Cl)cc1	-1	6	0	-1	21	·
O=S1(=O)N[C@H](Cc2ccccc2)COc2cccc(N3CCC[C@@H]3CO)c21	4	-4	0	·	0	·
O=C1Nc2ccccc2-c2nnnn2C1N1CCCCC1 (centres undefined)	2	·	·	·	1	·
SMILES	MT1-MMP act inh	FAS-TE inh	hiPSC survival	DAGLB inhibitor	SKN-1 block	MT1-MMP conf	others
CC1C(=O)N(Cc2cn(CC3CCCCC3)nn2)CCS(=O)(=O)N1Cc1ccc(-c2ccc(Cl)cc2)cc1 (centres undefined)	40*	28	2	-1	1	11
ClCC1NCC(c2ccccc2Cl)c2c1[nH]c1ccccc21 (centres undefined)	37*	4	-2	0	11	2
Cc1ccc(C(=O)NNc2c3ccccc3nc3ccccc23)cc1	37*	2	0	28	-4	39
CCOC(=O)c1c(-c2ccccc2)csc1NC(=O)CCN1C(=O)c2ccccc2C1=O	-2	-3	-4	0	6	·
CCc1nnc(NS(=O)(=O)c2ccc(NC(=S)NC(=O)/C=C/c3ccccc3)cc2)s1	-1	27	-2	14	10	·
Cc1nc(N)nc(N)c1-c1ccc(Cl)c(Cl)c1	-12	-2	2	1	-6	·
Cc1cccc(/C(N)=N/OC(=O)c2ccc(Cl)cc2Cl)c1	-1	8	-3	-3	-9	·
C#CCN(C[C@H]1[C@H](OC(=O)NCc2ccccc2F)[C@H](OC(=O)NCc2ccccc2F)C[C@H]2C(=O)N(c3ccccc3)C(=O)[C@@H]12)S(=O)(=O)c1ccc(C)cc1	-1	54*	-3	-2	4	·	FAS-TE conf=11
O=C(O)C1CCN(S(=O)(=O)Cc2ccccc2)CC1	-4	-7	-1	0	-3	·
Cc1ccc(-c2nc3c(Cl)cc(C(F)(F)F)cn3c2Cc2cccc(F)c2)cc1	3	4	1	·	11	·
Cc1cccc(C)c1Nc1nnc(SCc2nc3ccccc3c(=O)[nH]2)s1	·	-7	-1	4	-9	·
Cc1ccc(NC(=O)c2nc(S(=O)(=O)Cc3ccccc3)ncc2Cl)cc1	2	41	0	0	-3	·
CC(=O)N1N=C(c2cccc(Cl)c2)OC1c1cccc([N+](=O)[O-])c1 (centres undefined)	1	39	1	-2	7	·
COc1cccc(C(C)(O)c2nc(/C=C/c3ccccc3)cs2)c1 (centres undefined)	-4	21	-1	·	8	·
CCOC(=O)c1c2c3c(c(Cl)ccc3[nH]c1=O)C(=O)c1ccccc1-2	44*	40	0	·	8	22
O=C1c2ccccc2C(=O)c2c(NCCCN(CCO)CCO)cccc21	30*	0	0	·	41*	28
COc1ccc(NC(=O)N(C)C[C@H]2OCCCC[C@@H](C)Oc3ccc(NC(=O)c4ccccc4)cc3C(=O)N([C@H](C)CO)C[C@@H]2C)cc1	-1	1	0	-1	5	·
O=C(c1ccco1)N1CCc2[nH]nc(-c3ccccc3)c2C1	2	-2	0	-1	2	·
OCCN1CCN(c2cc(-c3ccc4ccccc4c3)nc3ccnn23)CC1	-1	-2	2	·	-2	·
C[C@@H]1CN([C@H](C)CO)C(=O)c2cc(NC(=O)Nc3ccc(C(F)(F)F)cc3)ccc2O[C@H]1CN(C)Cc1ccc(Cl)c(Cl)c1	0	13	-2	2	16	·
CN(C)c1ccc(Cc2cc3c(O)ccc(O)c3cc(Cc3ccc(N(C)C)cc3)c2=O)cc1	33*	9	0	14	16	23
Cc1cc2ccccc2n1CCNC(=O)C1CCCCC1	38*	0	6	0	59	2
Cc1cc(NC(=O)c2c(-c3c(F)cccc3Cl)noc2C)no1	-1	-6	0	-1	6	·
